In data set [1] the test system is RAW264.7. Briefly: Antiinflammatory activity in mouse RAW264.7 cells assessed as reduction in LPS-induced TNF-alpha production at 1 pM to 100 nM incubated for 2 hrs prior to LPS challenge measured after 8 hrs by ELISA. Format: functional, cell-based. In a few lines:
(§1)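 RAW 264.7 macrophages were plated at 1×10^5 per well, grown overnight and washed with PBS. Compounds in water (final 1 pM-100 nM, medium with 2% FCS) were added 2 h at 37 °C before E. coli 0111:B4 LPS, 2.5 µg/mL. TNF-α was sampled at 8 h; IL-6 and nitrite (Griess) at 24 h. ELISA was used for cytokines. Values are % of the LPS + medium value in each experiment. Budesonide was the reference. 2-3 experiments, 6 wells per concentration.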
In general terms: In an ELISA, binding on a coated surface is turned into a signal by an enzyme label.

The test system of data set [2] is RAW264.7. Briefly: Antiinflammatory activity in mouse RAW264.7 cells assessed as reduction in LPS-induced TNF-alpha production at 1 nM incubated for 2 hrs prior to LPS challenge measured after 8 hrs by ELISA. The data set is classed as functional. In a few lines:
as §1

Data set [3] concerns RAW264.7. Briefly: Cytoprotective activity against H2O2-induced oxidative stress in mouse RAW264.7 cells assessed as decrease in LDH release at 1 pM incubated for 2 hrs prior to H2O2 addition by colorimetric assay relative to control. Also on record: scale not given: the % may be the effect or the level left.
Data set [4] deals with RAW264.7. Briefly: Antiinflammatory activity in mouse RAW264.7 cells assessed as reduction in LPS-induced nitric oxide production at 100 pM incubated for 2 hrs prior to LPS challenge measured after 24 hrs by Griess assay. The data set is classed as functional. In a few lines: as §1
(In general: The Griess reaction detects nitrite, a stable product of nitric oxide.)

In data set [5] the test system is RAW264.7. The data set can be described thus: Cytoprotective activity against H2O2-induced oxidative stress in mouse RAW264.7 cells assessed as cell viability at 1 nM incubated for 2 hrs prior to H2O2 addition measured after 24 hrs by MTT assay (reference value: 68 to 72.8%). Format: functional. Particulars: read-out: Activity.
For data set [6], the system named is RAW264.7. Briefly: Cytoprotective activity against H2O2-induced oxidative stress in mouse RAW264.7 cells assessed as decrease in LDH release at 1 pM incubated for 2 hrs prior to H2O2 addition by colorimetric assay relative to control. Format: functional. Also on record: scale not given: the % may be the effect or the level left. In short, it runs like this:
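RAW 264.7 cells were seeded and pretreated with compound before H2O2 100 µM, in serum-free medium. Collected medium was centrifuged and incubated with reaction mix 30 min at room temperature. LDH was measured as NADH formation by colorimetric read at 490 nm. n = 8-10 replicates per concentration.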

For data set [7], the system named is RAW264.7. Briefly: Antiinflammatory activity in mouse RAW264.7 cells assessed as reduction in LPS-induced nitric oxide production at 1 nM incubated for 2 hrs prior to LPS challenge measured after 24 hrs by Griess assay. The data set is classed as functional. In short, it runs like this: as §1
In data set [8] the test system is RAW264.7. The data set can be described thus: Antiinflammatory activity in mouse RAW264.7 cells assessed as reduction in LPS-induced IL-6 production at 1 nM incubated for 2 hrs prior to LPS challenge measured after 24 hrs by ELISA. The data set is classed as functional. In short, it runs like this: as §1
The test system of data set [9] is RAW264.7. The data set can be described thus: Antiinflammatory activity in mouse RAW264.7 cells assessed as reduction in LPS-induced IL-6 production at 100 pM incubated for 2 hrs prior to LPS challenge measured after 24 hrs by ELISA. Format: functional. In a few lines: as §1
The subject of data set [10] is RAW264.7. The data set can be described thus: Antiinflammatory activity in mouse RAW264.7 cells assessed as reduction in LPS-induced nitric oxide production at 1 pM to 100 nM incubated for 2 hrs prior to LPS challenge measured after 24 hrs by Griess assay. Format: functional, cell-based. In short, it runs like this: as §1
The test system of data set [11] is RAW264.7. The data set can be described thus: Cytoprotective activity against H2O2-induced oxidative stress in mouse RAW264.7 cells assessed as decrease in caspase-3 activity at 1 pM incubated for 4 hrs prior to H2O2 addition measured after 90 mins by caspase-GloR reagent-based luminescence assay relative to control. Format: functional. In a few lines: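 RAW 264.7 macrophages were pretreated with compound (1 pM or 1 nM) 4 h before H2O2 100 µM. Medium was replaced with fresh DMEM after 90 min and plates were incubated overnight. Caspase-Glo 3/7 reagent was added and luminescence read after 30 min at room temperature. Mean ± SD, 4-6 replicates.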

Data set [12] deals with RAW264.7. Briefly: Antiinflammatory activity in mouse RAW264.7 cells assessed as reduction in LPS-induced TNF-alpha production at 100 pM incubated for 2 hrs prior to LPS challenge measured after 8 hrs by ELISA. Format: functional. In a few lines:
as §1

Data set [13] deals with RAW264.7. Briefly: Antiinflammatory activity in mouse RAW264.7 cells assessed as reduction in LPS-induced IL-6 production at 10 pM incubated for 2 hrs prior to LPS challenge measured after 24 hrs by ELISA. The data set is classed as functional. Also on record: scale not given: the % may be the effect or the level left. In a few lines: as §1
Data set [14] relates to Mus musculus. Briefly: Acute toxicity in Balb/C mouse assessed as change in water intake at 100 umol/kg, sc measured over 72 hrs. The data set is classed as organism-based. Particulars: in vivo. In a few lines: (§2)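 Male Balb/C mice, 24-28 g, groups of 3; single sc injection of compound at 100 μmoles/kg or saline (1 mL/100 g). Food and water intake, body weight and general activity monitored over 72 h against saline-injected animals.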

The subject of data set [15] is Mus musculus. The data set can be described thus: Antiinflammatory activity in Balb/C mouse assessed as reduction in LPS-induced IL6 production in plasma at 0.1 umol/kg, sc administered LPS 15 mins post compound treatment measured after 4 hrs by ELISA. Format: functional, organism-based. In a few lines: (§3)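 Male Balb/C mice, 7-8 weeks old, given compound sc (0.1, 1 or 10 µmoles/kg) or saline. LPS 10 mg/kg was given ip 15 min later, and mice were killed 4 h after that. Spleens were homogenized in PBS with protease inhibitor and centrifuged at 14,000 g, 4 °C. Cytokines in plasma and tissue supernatants were measured by ELISA, with protein by BCA. Dexamethasone 5.6 µmoles/kg was the reference. n = 8-10 mice per treatment.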

Data set [16] deals with Mus musculus. Briefly: Antiinflammatory activity in Balb/C mouse assessed as reduction in LPS-induced IL6 production in liver at 0.1 to 10 umol/kg, sc administered LPS 15 mins post compound treatment measured after 4 hrs by ELISA. The data set is classed as functional, organism-based.
In data set [17] the test system is Mus musculus. Briefly: Antiinflammatory activity in Balb/C mouse assessed as reduction in LPS-induced IL6 production in spleen at 0.1 umol/kg, sc administered LPS 15 mins post compound treatment measured after 4 hrs by ELISA. The data set is classed as functional, organism-based. In short, it runs like this: as §3
The subject of data set [18] is Mus musculus. The data set can be described thus: Acute toxicity in Balb/C mouse assessed as change in activity at 100 umol/kg, sc measured over 72 hrs. Conditions: in vivo. Format: organism-based. In a few lines:
as §2

In data set [19] the test system is Mus musculus. Briefly: Acute toxicity in Balb/C mouse assessed as change in body weight at 100 umol/kg, sc measured over 72 hrs. Conditions: in vivo. The data set is classed as organism-based. In short, it runs like this:
as §2

For data set [20], the system named is Mus musculus. The data set can be described thus: Antiinflammatory activity in Balb/C mouse assessed as reduction in LPS-induced IL6 production in brain at 0.1 umol/kg, sc administered LPS 15 mins post compound treatment measured after 4 hrs by ELISA. The data set is classed as functional, organism-based.
Data set [21] relates to RAW264.7. The data set can be described thus: Antiinflammatory activity in mouse RAW264.7 cells assessed as reduction in LPS-induced nitric oxide production at 10 pM incubated for 2 hrs prior to LPS challenge measured after 24 hrs by Griess assay. Format: functional. Also on record: scale not given: the % may be the effect or the level left. In short, it runs like this:
as §1

The subject of data set [22] is Mus musculus. Briefly: Acute toxicity in Balb/C mouse assessed as change in food intake at 100 umol/kg, sc measured over 72 hrs. Format: organism-based. Conditions: in vivo. In short, it runs like this:
as §2

The subject of data set [23] is RAW264.7. The data set can be described thus: Cytoprotective activity against H2O2-induced oxidative stress in mouse RAW264.7 cells assessed as cell viability at 1 pM incubated for 2 hrs prior to H2O2 addition measured after 24 hrs by MTT assay (reference value: 68 to 72.8%). Format: functional. Particulars: read-out: Activity.
Data set [24] has as its system Mus musculus. The data set can be described thus: Antiinflammatory activity in Balb/C mouse assessed as reduction in LPS-induced TNF-alpha production in plasma at 0.1 umol/kg, sc administered LPS 15 mins post compound treatment measured after 4 hrs by ELISA. The data set is classed as functional, organism-based. In a few lines:
as §3

The test system of data set [25] is Mus musculus. The data set can be described thus: Antiinflammatory activity in Balb/C mouse assessed as reduction in LPS-induced TNF-alpha production in spleen at 0.1 umol/kg, sc administered LPS 15 mins post compound treatment measured after 4 hrs by ELISA. The data set is classed as functional, organism-based. In short, it runs like this: as §3
In data set [26] the test system is RAW264.7. Briefly: Antiinflammatory activity in mouse RAW264.7 cells assessed as reduction in LPS-induced TNF-alpha production at 10 pM incubated for 2 hrs prior to LPS challenge measured after 8 hrs by ELISA. Also on record: scale not given: the % may be the effect or the level left. Format: functional. In short, it runs like this: as §1

The source made the active and inactive calls. The rule behind the calls is not given here.

Consider `Cl.NCCCN1CCc2ccccc21`, for which the result with RAW264.7 [1], with RAW264.7 [2], with RAW264.7 [4], with RAW264.7 [7], in the data set with RAW264.7 [8] and in the data set on RAW264.7 [9] was Active. Besides, the outcome with RAW264.7 [10] and in the data set on RAW264.7 [12] was Active. For the same compound, the Activity in the data set with RAW264.7 [3] and in the data set with RAW264.7 [6] was 16% in each case. In the data set on RAW264.7 [5], the viability at 0.001 µM was 91.9%. Besides, in the data set with RAW264.7 [11], the result was inactive.

On to `CC(C)NC(=O)CCN1CCc2ccccc21.Cl`, for which the Activity is 50% in the data set on RAW264.7 [13]; “Non-Toxic” with Mus musculus [14]; 16% in the data set on RAW264.7 [3]; “Non-Toxic” in the data set on Mus musculus [18]; “Non-Toxic” in the data set on Mus musculus [19]; 50% in the data set on RAW264.7 [4]. Also, the Activity is 16% in the data set with RAW264.7 [6]; 50% in the data set with RAW264.7 [21]; “Non-Toxic” in the data set on Mus musculus [22]; 50% with RAW264.7 [9]; 50% in the data set with RAW264.7 [26]. For the same compound, the result in the data set on Mus musculus [15], with Mus musculus [17], in the data set with Mus musculus [20], with Mus musculus [24] and in the data set on Mus musculus [25] was Active. Further, the result in the data set with Mus musculus [16] was inactive. Further, the viability at 1 pM in the data set with RAW264.7 [23] came to 93.7%.

For the origin of these results see ChEMBL document CHEMBL4177768, “Synthesis and Biological Evaluation of Derivatives of Indoline as Highly Potent Antioxidant and Anti-inflammatory Agents” (J Med Chem, 2018).
